From ChEMBL document CHEMBL4689842, “EUbOPEN Chemogenomics Library wave 1” (2021)

Assays:
Type in all cases: toxicity, cell-based
Fibroblast = experiment: Multiplex assay against human fibroblast
Procedure, shortened: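 Compound was added to live cells that had been stained at seeding with Hoechst33342, BioTracker Green Microtubule Cytoskeleton Dye, MitoTracker Red and Annexin V Alexa Fluor 680, and imaging followed on a CQ1 microscope at 37°C and 5% CO2. CellPathfinder machine-learning gating divided cells into Hoechst high-intensity objects or normal cells, normal cells into healthy, pyknosed or fragmented nuclei, and pyknosed cells into mitotic or apoptotic. Tubulin, mitochondrial-mass and membrane-permeability phenotypes are per cents of healthy-nucleus cells.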

HEK-293T = experiment: Incucyte cell viability with HEK293T; conditions: human, 10 µM, compound concentration 10 uM; note: filed as whole numbers so only -1 and 0 and 1 occur
U2OS = experiment: Incucyte cell viability with U2OS; conditions: human, 10 µM, compound concentration 10 uM; note: filed as whole numbers so only -1 and 0 and 1 occur
[1] = 12 h, 1 µM, compound concentration 1 uM, replicate 1
[2] = 12 h, 1 µM, compound concentration 1 uM, replicate 2
[3] = 12 h, 10 µM, compound concentration 10 uM, replicate 1
[4] = 12 h, 10 µM, compound concentration 10 uM, replicate 2
[5] = 24 h, 1 µM, compound concentration 1 uM, replicate 1
[6] = 24 h, 1 µM, compound concentration 1 uM, replicate 2
[7] = 24 h, 10 µM, compound concentration 10 uM, replicate 1
[8] = 24 h, 10 µM, compound concentration 10 uM, replicate 2
[9] = 48 h, 1 µM, compound concentration 1 uM, replicate 1
[10] = 48 h, 1 µM, compound concentration 1 uM, replicate 2
[11] = 48 h, 10 µM, compound concentration 10 uM, replicate 1
[12] = 48 h, 10 µM, compound concentration 10 uM, replicate 2
[13] = 0 h, replicate number 1, timepoint 0 hours
[14] = 6 h, replicate number 2, timepoint 6 hours
[15] = 12 h, replicate number 1, timepoint 12 hours
[16] = 18 h, replicate number 1, timepoint 18 hours
[17] = 24 h, replicate number 1, timepoint 24 hours

CN(c1cc(C(F)(F)F)nc(OCCC(=O)O)n1)c1cccc2c1CCC2
Population Apoptotic (%) (Fibroblast; [1]): 70%
Population Fragmented Nuclei (%) (Fibroblast; [1]): 18%
Population Healthy Nuclei (%) (Fibroblast; [1]): 47%
Population Hoechst High Intensity Objects (%) (Fibroblast; [1]): 11%
Population Membrane Permeable-Phenotype (%) (Fibroblast; [1]): 17%
Population Mitochondria Different-Phenotype (%) (Fibroblast; [1]): 6%
Population Mitotic Cells (%) (Fibroblast; [1]): 29%
Population Normal (%) (Fibroblast; [1]): 88%
Population Pyknosed Nuclei (%) (Fibroblast; [1]): 33%
Population Tubulin-Different-Phenotype (%) (Fibroblast; [1]): 27%
Total Cell Count (Fibroblast; [1]): 136
Population Apoptotic (%) (Fibroblast; [2]): 0%
Population Fragmented Nuclei (%) (Fibroblast; [2]): 9%
Population Healthy Nuclei (%) (Fibroblast; [2]): 80%
Population Hoechst High Intensity Objects (%) (Fibroblast; [2]): 12%
Population Membrane Permeable-Phenotype (%) (Fibroblast; [2]): 4%
Population Mitochondria Different-Phenotype (%) (Fibroblast; [2]): 20%
Population Mitotic Cells (%) (Fibroblast; [2]): 100%
Population Normal (%) (Fibroblast; [2]): 87%
Population Pyknosed Nuclei (%) (Fibroblast; [2]): 9%
Population Tubulin-Different-Phenotype (%) (Fibroblast; [2]): 28%
Total Cell Count (Fibroblast; [2]): 65
Population Apoptotic (%) (Fibroblast; [3]): 61%
Population Fragmented Nuclei (%) (Fibroblast; [3]): 23%
Population Healthy Nuclei (%) (Fibroblast; [3]): 49%
Population Hoechst High Intensity Objects (%) (Fibroblast; [3]): 11%
Population Membrane Permeable-Phenotype (%) (Fibroblast; [3]): 25%
Population Mitochondria Different-Phenotype (%) (Fibroblast; [3]): 6%
Population Mitotic Cells (%) (Fibroblast; [3]): 38%
Population Normal (%) (Fibroblast; [3]): 88%
Population Pyknosed Nuclei (%) (Fibroblast; [3]): 27%
Population Tubulin-Different-Phenotype (%) (Fibroblast; [3]): 26%
Total Cell Count (Fibroblast; [3]): 172
Population Apoptotic (%) (Fibroblast; [4]): 0%
Population Fragmented Nuclei (%) (Fibroblast; [4]): 13%
Population Healthy Nuclei (%) (Fibroblast; [4]): 86%
Population Hoechst High Intensity Objects (%) (Fibroblast; [4]): 14%
Population Membrane Permeable-Phenotype (%) (Fibroblast; [4]): 4%
Population Mitochondria Different-Phenotype (%) (Fibroblast; [4]): 10%
Population Mitotic Cells (%) (Fibroblast; [4]): 0%
Population Normal (%) (Fibroblast; [4]): 85%
Population Pyknosed Nuclei (%) (Fibroblast; [4]): 0%
Population Tubulin-Different-Phenotype (%) (Fibroblast; [4]): 30%
Total Cell Count (Fibroblast; [4]): 71
Population Apoptotic (%) (Fibroblast; [5]): 54%
Population Fragmented Nuclei (%) (Fibroblast; [5]): 26%
Population Healthy Nuclei (%) (Fibroblast; [5]): 46%
Population Hoechst High Intensity Objects (%) (Fibroblast; [5]): 11%
Population Membrane Permeable-Phenotype (%) (Fibroblast; [5]): 28%
Population Mitochondria Different-Phenotype (%) (Fibroblast; [5]): 7%
Population Mitotic Cells (%) (Fibroblast; [5]): 45%
Population Normal (%) (Fibroblast; [5]): 88%
Population Pyknosed Nuclei (%) (Fibroblast; [5]): 27%
Population Tubulin-Different-Phenotype (%) (Fibroblast; [5]): 30%
Total Cell Count (Fibroblast; [5]): 129
Population Apoptotic (%) (Fibroblast; [6]): 0%
Population Fragmented Nuclei (%) (Fibroblast; [6]): 4%
Population Healthy Nuclei (%) (Fibroblast; [6]): 95%
Population Hoechst High Intensity Objects (%) (Fibroblast; [6]): 8%
Population Membrane Permeable-Phenotype (%) (Fibroblast; [6]): 2%
Population Mitochondria Different-Phenotype (%) (Fibroblast; [6]): 13%
Population Mitotic Cells (%) (Fibroblast; [6]): 0%
Population Normal (%) (Fibroblast; [6]): 91%
Population Pyknosed Nuclei (%) (Fibroblast; [6]): 0%
Total Cell Count (Fibroblast; [6]): 68
Population Apoptotic (%) (Fibroblast; [7]): 56%
Population Fragmented Nuclei (%) (Fibroblast; [7]): 14%
Population Healthy Nuclei (%) (Fibroblast; [7]): 60%
Population Hoechst High Intensity Objects (%) (Fibroblast; [7]): 7%
Population Membrane Permeable-Phenotype (%) (Fibroblast; [7]): 21%
Population Mitochondria Different-Phenotype (%) (Fibroblast; [7]): 3%
Population Mitotic Cells (%) (Fibroblast; [7]): 43%
Population Normal (%) (Fibroblast; [7]): 92%
Population Pyknosed Nuclei (%) (Fibroblast; [7]): 25%
Population Tubulin-Different-Phenotype (%) (Fibroblast; [7]): 34%
Total Cell Count (Fibroblast; [7]): 198
Population Apoptotic (%) (Fibroblast; [8]): 0%
Population Fragmented Nuclei (%) (Fibroblast; [8]): 13%
Population Healthy Nuclei (%) (Fibroblast; [8]): 81%
Population Hoechst High Intensity Objects (%) (Fibroblast; [8]): 13%
Population Membrane Permeable-Phenotype (%) (Fibroblast; [8]): 3%
Population Mitochondria Different-Phenotype (%) (Fibroblast; [8]): 13%
Population Mitotic Cells (%) (Fibroblast; [8]): 100%
Population Normal (%) (Fibroblast; [8]): 86%
Population Pyknosed Nuclei (%) (Fibroblast; [8]): 5%
Population Tubulin-Different-Phenotype (%) (Fibroblast; [8]): 44%
Total Cell Count (Fibroblast; [8]): 79
Population Apoptotic (%) (Fibroblast; [9]): 51%
Population Fragmented Nuclei (%) (Fibroblast; [9]): 35%
Population Healthy Nuclei (%) (Fibroblast; [9]): 41%
Population Hoechst High Intensity Objects (%) (Fibroblast; [9]): 20%
Population Membrane Permeable-Phenotype (%) (Fibroblast; [9]): 32%
Population Mitochondria Different-Phenotype (%) (Fibroblast; [9]): 2%
Population Mitotic Cells (%) (Fibroblast; [9]): 48%
Population Normal (%) (Fibroblast; [9]): 79%
Population Pyknosed Nuclei (%) (Fibroblast; [9]): 23%
Population Tubulin-Different-Phenotype (%) (Fibroblast; [9]): 38%
Total Cell Count (Fibroblast; [9]): 147
Population Apoptotic (%) (Fibroblast; [10]): 33%
Population Fragmented Nuclei (%) (Fibroblast; [10]): 19%
Population Healthy Nuclei (%) (Fibroblast; [10]): 76%
Population Hoechst High Intensity Objects (%) (Fibroblast; [10]): 10%
Population Membrane Permeable-Phenotype (%) (Fibroblast; [10]): 16%
Population Mitochondria Different-Phenotype (%) (Fibroblast; [10]): 0%
Population Mitotic Cells (%) (Fibroblast; [10]): 66%
Population Normal (%) (Fibroblast; [10]): 90%
Population Pyknosed Nuclei (%) (Fibroblast; [10]): 4%
Population Tubulin-Different-Phenotype (%) (Fibroblast; [10]): 30%
Total Cell Count (Fibroblast; [10]): 80
Population Apoptotic (%) (Fibroblast; [11]): 54%
Population Fragmented Nuclei (%) (Fibroblast; [11]): 25%
Population Healthy Nuclei (%) (Fibroblast; [11]): 67%
Population Hoechst High Intensity Objects (%) (Fibroblast; [11]): 14%
Population Membrane Permeable-Phenotype (%) (Fibroblast; [11]): 14%
Population Mitochondria Different-Phenotype (%) (Fibroblast; [11]): 3%
Population Mitotic Cells (%) (Fibroblast; [11]): 45%
Population Normal (%) (Fibroblast; [11]): 85%
Population Pyknosed Nuclei (%) (Fibroblast; [11]): 7%
Population Tubulin-Different-Phenotype (%) (Fibroblast; [11]): 19%
Total Cell Count (Fibroblast; [11]): 175
Population Apoptotic (%) (Fibroblast; [12]): 40%
Population Fragmented Nuclei (%) (Fibroblast; [12]): 22%
Population Healthy Nuclei (%) (Fibroblast; [12]): 73%
Population Hoechst High Intensity Objects (%) (Fibroblast; [12]): 10%
Population Membrane Permeable-Phenotype (%) (Fibroblast; [12]): 15%
Population Mitochondria Different-Phenotype (%) (Fibroblast; [12]): 4%
Population Mitotic Cells (%) (Fibroblast; [12]): 60%
Population Normal (%) (Fibroblast; [12]): 89%
Population Pyknosed Nuclei (%) (Fibroblast; [12]): 4%
Population Tubulin-Different-Phenotype (%) (Fibroblast; [12]): 34%
Total Cell Count (Fibroblast; [12]): 125
Growth Rate (HEK-293T; [13]): 0
Growth Rate (HEK-293T; [14]): 0
Growth Rate (HEK-293T; [15]): 1
Growth Rate (HEK-293T; [16]): 1
Growth Rate (HEK-293T; [17]): 1
Growth Rate (U2OS; [13]): 0
Growth Rate (U2OS; [14]): 0
Growth Rate (U2OS; [15]): 0
Growth Rate (U2OS; [16]): 0
Growth Rate (U2OS; [17]): 0
